# According to ChEMBL document CHEMBL4400568, “The design of 1,4-naphthoquinone derivatives and mechanisms underlying apoptosis induction through ROS-dependent MAPK/Akt/STAT3 pathways in human lung cancer cells” (Bioorg Med Chem, 2019):
# The source made the active and inactive calls. No cut-off for these calls is given here.
# Assays:
# A549 [1] = test: Cell cycle arrest in human A549 cells assessed as accumulation of cells at G2 phase at 3 uM after 3 hrs by propidium iodide staining-based flow cytometric analysis (reference value: 24.02%); format: functional
# NCI-H23 = test: Cytotoxicity against human NCI-H23 cells assessed as reduction in cell viability after 24 hrs by MTT assay; format: functional, cell-based
# Procedure, shortened: (§1)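 Log-phase cells seeded at 1 × 10⁴ per well. Lung cancer lines (A549, NCI-H23, NCI-H460) and normal lines (IMR-90, QSG-7701, HEK-293A) each exposed to 1, 3, 10, 30 and 100 μM for 24 h. MTT (5 mg/mL stock) added for 2 h at 37°C, formazan dissolved in DMSO, absorbance read at 490 nm. Three independent experiments, mean ± SD.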
# A549 [2] = test: Cytotoxicity against human A549 cells assessed as reduction in cell viability after 24 hrs by MTT assay; format: functional, cell-based; conditions: A549, 24 h; procedure, shortened: as §1
# A549 [3] = test: Modulation of ERK in human A549 cells assessed as increase in cleaved caspase-3 measured after 24 hrs in presence of ERK inhibitor-FR180204 by Western blot analysis; format: cell-based
# Procedure, shortened: (§2)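 A549 cells pre-incubated for 30 min with 12.1 μM kinase inhibitor: SB203580 (p38), SP600125 (JNK), FR180204 (ERK) or LY10249 (Akt). Compound treatment followed for 24 h. Lysates (30 μg protein) analysed by 12% SDS-PAGE and nitrocellulose immunoblot with HRP detection. Three independent experiments, mean ± SD.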
# A549 [4] = test: Cell cycle arrest in human A549 cells assessed as accumulation of cells at G2 phase at 3 uM after 12 hrs by propidium iodide staining-based flow cytometric analysis (reference value: 24.02%); format: functional
# A549 [5] = test: Induction of ROS generation in human A549 cells assessed as intracellular ROS level at 3 uM after 6 hrs by DCFH-DA staining-based flow cytometric analysis (reference value: 51.8%); format: functional
# Procedure, shortened: (§3)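 A549 cells loaded with DCFH-DA (10 μM per legend) for 30 min, then exposed to 3 μM at 37°C for 3, 6, 12 or 24 h. After two PBS washes, intracellular fluorescence is quantified by flow cytometry. Three independent experiments, mean ± SD.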
# [6] = molecular target: MAP kinase p38 (Homo sapiens) (UniProt O15264+Q15759+Q16539+P53778); test: Modulation of p38 MAPK in human A549 cells assessed as reduction in STAT3 phosphorylation measured after 24 hrs in presence of p38 inhibitor SB203580 by Western blot analysis; format: cell-based; procedure, shortened: as §2
# A549 [7] = test: Induction of apoptosis in human A549 cells assessed as late apoptotic cells at 3 uM after 24 hrs by Annexin V-FITC/propidium iodide staining-based flow cytometric analysis (reference value: 4.52%); format: functional
# A549 [8] = test: Induction of apoptosis in human A549 cells assessed as apoptotic morphological changes at 3 uM by Annexin V-FITC/propidium iodide staining-based flow cytometric analysis; format: functional, cell-based; conditions: TDE = time-dependent effect
# [9] = molecular target: T1, c-Jun N-terminal kinase, JNK (Homo sapiens) (UniProt P45983+P53779+P45984); test: Activation of JNK phosphorylation in human A549 cells at 3 uM after 3 to 24 hrs by Western blot analysis; format: cell-based
# Procedure, shortened: (§4)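 A549 cells exposed to 3 μM for 3, 6, 12 or 24 h; where NAC is used, 10 mM NAC is added 30 min before 24 h treatment. Lysate protein (30 μg) is run on 12% SDS-PAGE, blotted to nitrocellulose, blocked in 5% milk, primary antibody overnight at 4°C, then HRP anti-IgG. β-actin loading control; densitometry; three independent experiments, mean ± SD.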
# A549 [10] = test: Induction of ROS generation in human A549 cells at 3 uM by DCFH-DA staining-based flow cytometric analysis; format: functional, cell-based; conditions: TDE = time-dependent effect; procedure, shortened: as §3
# A549 [11] = test: Inhibition of ERK phosphorylation in human A549 cells at 3 uM after 24 hrs in presence of NAC by Western blot analysis; format: cell-based
# Procedure, shortened: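 A549 cells pretreated with 10 mM NAC for 30 min, then exposed to compound for 24 h. Lysate protein (30 μg) resolved on 12% SDS-PAGE and transferred to nitrocellulose. Probed with primary antibodies overnight at 4°C, then HRP secondary. Band densities from three independent experiments, mean ± SD.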
# A549 [12] = test: Induction of apoptosis in human A549 cells at 3 uM by Annexin V-FITC/propidium iodide staining-based flow cytometric analysis; format: functional, cell-based; conditions: TDE = time-dependent effect
# Procedure, shortened: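 A549 cells seeded at 1 × 10⁵ cells/well, exposed to 3 μM for 3, 6, 12 and 24 h. Then incubated in binding buffer and stained with Annexin V-FITC and PI for 20 min in the dark. Apoptotic cells were scored by fluorescence microscopy and flow cytometry. Three independent experiments, mean ± SD.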
# A549 [13] = test: Induction of apoptosis in human A549 cells assessed as increase in Bad levels at 3 uM after 24 hrs by Western blot analysis; format: functional, cell-based; procedure, shortened: as §4
# A549 [14] = test: Induction of apoptosis in human A549 cells assessed as early apoptotic cells at 3 uM in presence of NAC by Annexin V-FITC/propidium iodide staining-based flow cytometric analysis (reference value: 5.31%); format: functional
# A549 [15] = test: Cell cycle arrest in human A549 cells assessed as accumulation of cells at G2 phase at 3 uM after 6 hrs by propidium iodide staining-based flow cytometric analysis (reference value: 24.02%); format: functional
# NCI-H460 = test: Cytotoxicity against human NCI-H460 cells assessed as reduction in cell viability after 24 hrs by MTT assay; format: functional, cell-based; procedure, shortened: as §1
# A549 [16] = test: Induction of apoptosis in human A549 cells assessed as cell shrinkage at 3 uM by Annexin V-FITC/propidium iodide staining-based flow cytometric analysis; format: functional; conditions: TDE = time-dependent effect
# A549 [17] = test: Induction of apoptosis in human A549 cells assessed as late apoptotic cells at 3 uM after 12 hrs by Annexin V-FITC/propidium iodide staining-based flow cytometric analysis (reference value: 4.52%); format: functional
# A549 [18] = test: Induction of apoptosis in human A549 cells assessed as increase in cleaved PARP at 3 uM measured after 24 hrs in presence of NAC by Western blot analysis; format: functional, cell-based; procedure, shortened: as §4
# A549 [19] = test: Inhibition of ERK phosphorylation in human A549 cells at 3 uM after 3 to 24 hrs by Western blot analysis; format: cell-based
# Procedure, shortened: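 A549 cells exposed to 3 μM for 3, 6, 12 or 24 h. Lysate protein (30 μg) run on 12% SDS-PAGE and blotted to nitrocellulose. Membranes blocked in 5% skim milk, primary antibodies at 4°C overnight, then HRP anti-IgG secondary for 1 h at room temperature. β-actin was the internal control. Bands quantified by densitometry; three independent experiments, mean ± SD.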
# [20] = molecular target: T1, c-Jun N-terminal kinase, JNK (Homo sapiens); test: Activation of JNK phosphorylation in human A549 cells at 3 uM after 24 hrs in presence of NAC by Western blot analysis; format: cell-based; procedure, shortened: as §4
# A549 [21] = test: Induction of apoptosis in human A549 cells assessed as late apoptotic cells at 3 uM after 6 hrs by Annexin V-FITC/propidium iodide staining-based flow cytometric analysis (reference value: 4.52%); format: functional
# A549 [22] = test: Cell cycle arrest in human A549 cells assessed as accumulation of cells at G1 phase at 3 uM after 12 hrs by propidium iodide staining-based flow cytometric analysis (reference value: 57.65%); format: functional
Structure (SMILES),Activity (A549 [1]) [%],Activity (NCI-H23),IC50 (A549 [2]) [µM],Activity (A549 [3]),Activity (A549 [4]) [%],Activity (A549 [5]) [%],Activity [6],Activity (A549 [7]),Activity (A549 [8]),Activity [9],Activity (A549 [10]),inhibition (A549 [11]),Activity (A549 [12]),Activity (A549 [13]),Activity (A549 [14]) [%],Activity (A549 [15]) [%],Activity (NCI-H460),Activity (A549 [16]),Activity (A549 [17]) [%],Activity (A549 [18]),other results
CCCS(=O)(=O)C12OC1C(=O)c1c(OC)ccc(OC)c1C2=O (stereo not drawn),23.47,Active,2.59,Active,17.49,60.04,inactive,6.31 - 8.05%,Tde,Active,Tde,inactive,Tde,Active,17.94,18.26,Active,Tde,0.2,inactive,inhibition (A549 [19]): Active; Activity [20]: inactive; Activity (A549 [21]): 7.11%; Activity (A549 [22]): 69%
CCCCCCCCCS(=O)(=O)C12OC1C(=O)c1c(OC)ccc(OC)c1C2=O (stereo not drawn),26.58,Active,7.54,Active,20.99,59.58,inactive,1.89 - 12.93%,Tde,Active,Tde,inactive,Tde,Active,15.06,22.02,Active,Tde,7.87,inactive,inhibition (A549 [19]): Active; Activity [20]: inactive; Activity (A549 [21]): 6.43%; Activity (A549 [22]): 68.84%
